Results taken from ChEMBL document CHEMBL3826914, “Selective photodepletion of malignant T cells in extracorporeal photopheresis with selenorhodamine photosensitizers” (Bioorg Med Chem, 2016).

system: not listed separately; test: Drug extrusion in human CD4 positive cells assessed as change in mean fluorescence intensity at 5 x 10^-8 M preincubated for 20 mins followed by growth in photosensitizer-free media for 30 mins by flow cytometric analysis relative to control; assay type: cell-based; details: 0.5 h, 0.05 µM

Compound	Activity [%]
C[N+]1=c2cc3c(cc2C(C)(C)CC1)=C(c1ccc(C(=O)N2CCCCC2)s1)c1cc2c4c(c1[Se]3)CCCN4CCC2.[Cl-]	54.1

system: not listed separately; test: Drug extrusion in human CD3 positive cells assessed as change in mean fluorescence intensity at 5 x 10^-8 M preincubated for 20 mins followed by growth in photosensitizer-free media for 30 mins by flow cytometric analysis relative to control; assay type: cell-based; details: 0.5 h, 0.05 µM

Compound	Activity [%]
C[N+]1=c2cc3c(cc2C(C)(C)CC1)=C(c1ccc(C(=O)N2CCCCC2)s1)c1cc2c4c(c1[Se]3)CCCN4CCC2.[Cl-]	52.7

system: not listed separately; test: Drug uptake in SEB-stimulated human CD25 negative cells assessed as mean fluorescence intensity at 5 x 10^-8 M preincubated for 20 mins followed by growth in photosensitizer-free media for 30 mins by flow cytometric analysis relative to control; details: 0.5 h, 0.05 µM

Compound	Flu intensity [a.u.]
C[N+]1=c2cc3c(cc2C(C)(C)CC1)=C(c1ccc(C(=O)N2CCCCC2)s1)c1cc2c4c(c1[Se]3)CCCN4CCC2.[Cl-]	9300

system: not listed separately; test: (§1) Phototoxicity human CD4 positive cells co-cultured with GFP expressing human HUT78 cells assessed as cell survival at 7.5 x 10^-8 M preincubated 20 mins in photosensitizer media followed by growth in photosensitizer-free media for 30 mins measured 18 hrs after exposure to 5 J/cm2 irradiation by FACS analysis; assay type: cell-based; details: read-out: Survival
Summary of the method: (§2)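 Non-stimulated PBMCs from healthy donors (Ficoll-separated) were mixed 5:1 with GFP-transfected, sorted (>98%) HUT-78 cells. Cells took up 7.5×10^-8 M photosensitizer for 20 min, then spent 30 min in dye-free medium. They were exposed to 5 J cm^-2 light (600 nm LED) with rotation at 180 rpm. Survival was gated by FACS (GFP, CD3, CD4, CD8) 18 h later versus non-irradiated controls. Triplicate; mean ± SEM.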

Compound	viability at 18 h, 0.075 µM [%]
C[N+]1=c2cc3c(cc2C(C)(C)CC1)=C(c1ccc(C(=O)N2CCCCC2)s1)c1cc2c4c(c1[Se]3)CCCN4CCC2.[Cl-]	0.37

system: ABCB1; test: Passive permeability in dog MDCK2-MDR1 cells expressing ABCB1 at 5 uM after 30 mins in presence of compound 15 by LC-MS/MS analysis; assay type: ADME, cell-based, Canis lupus familiaris, MDCK-II; details: MDCK-MDR1, with compound 15 (concentration not stated), read-out: permeability
Summary of the method: (§3)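 MDR1-transfected MDCKII cells (passage 16–42) were seeded at 50,000 cells cm^-2 on Transwell filters and used on day 6. Monolayers were rinsed in DPBS with 10^-2 M HEPES, pH 7.4, at 37 °C. They were preincubated 30 min in 4.3 mg/mL BSA/DPBSH with or without 5×10^-6 M P-gp inhibitor. 5 μM dye was added apically or basolaterally and samples taken after 1 h at 37 °C with nutation. Quantitation was by LC-MS/MS; P_passive is the mean of P_AB and P_BA under full inhibition. Mean ± SD.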

Compound	Papp at 0.5 h, 5 µM [×10⁻⁶ cm/s]
C[N+]1=c2cc3c(cc2C(C)(C)CC1)=C(c1ccc(C(=O)N2CCCCC2)s1)c1cc2c4c(c1[Se]3)CCCN4CCC2.[Cl-]	0.1

system: HuT78; test: Drug uptake in GFP expressing human HUT78 cells co-cultured with non-stimulated human PBMC cells assessed as change in mean fluorescence intensity at 7.5 x 10^-8 M after 20 mins followed by growth in photosensitizer-free media for 30 mins by flow cytometric analysis relative to control; assay type: cell-based; details: hut78, 0.5 h, 0.075 µM

Compound	Activity [%]
C[N+]1=c2cc3c(cc2C(C)(C)CC1)=C(c1ccc(C(=O)N2CCCCC2)s1)c1cc2c4c(c1[Se]3)CCCN4CCC2.[Cl-]	47.1

system: not listed separately; test: Drug extrusion in SEB-stimulated human CD25 positive cells assessed as change in mean fluorescence intensity at 5 x 10^-8 M preincubated for 20 mins followed by growth in photosensitizer-free media for 30 mins by flow cytometric analysis relative to control; details: 0.5 h, 0.05 µM

Compound	Activity [%]
C[N+]1=c2cc3c(cc2C(C)(C)CC1)=C(c1ccc(C(=O)N2CCCCC2)s1)c1cc2c4c(c1[Se]3)CCCN4CCC2.[Cl-]	37

system: not listed separately; test: Drug extrusion in SEB-stimulated human CD25 negative cells assessed as mean fluorescence intensity at 5 x 10^-8 M preincubated for 20 mins followed by growth in photosensitizer-free media for 30 mins by flow cytometric analysis relative to control; details: 0.5 h, 0.05 µM

Compound	Flu intensity [a.u.]
C[N+]1=c2cc3c(cc2C(C)(C)CC1)=C(c1ccc(C(=O)N2CCCCC2)s1)c1cc2c4c(c1[Se]3)CCCN4CCC2.[Cl-]	3900

system: not listed separately; test: Drug extrusion in human CD8 positive cells assessed as change in mean fluorescence intensity at 5 x 10^-8 M preincubated for 20 mins followed by growth in photosensitizer-free media for 30 mins by flow cytometric analysis relative to control; assay type: cell-based; details: 0.5 h, 0.05 µM

Compound	Activity [%]
C[N+]1=c2cc3c(cc2C(C)(C)CC1)=C(c1ccc(C(=O)N2CCCCC2)s1)c1cc2c4c(c1[Se]3)CCCN4CCC2.[Cl-]	79.6

system: not listed separately; test: as §1, with “CD3” for “CD4”; assay type: cell-based; details: read-out: Survival; summary of the method: as §2

Compound	viability at 18 h, 0.075 µM [%]
C[N+]1=c2cc3c(cc2C(C)(C)CC1)=C(c1ccc(C(=O)N2CCCCC2)s1)c1cc2c4c(c1[Se]3)CCCN4CCC2.[Cl-]	4.8

system: HuT78; details: human, hut78, 0.5 h, 0.075 µM

Compound	Flu intensity [a.u.]
C[N+]1=c2cc3c(cc2C(C)(C)CC1)=C(c1ccc(C(=O)N2CCCCC2)s1)c1cc2c4c(c1[Se]3)CCCN4CCC2.[Cl-]	33200

system: not listed separately; test: Drug extrusion in SEB-stimulated human CD25 positive cells assessed as mean fluorescence intensity at 5 x 10^-8 M preincubated for 20 mins followed by growth in photosensitizer-free media for 30 mins by flow cytometric analysis relative to control; details: 0.5 h, 0.05 µM

Compound	Flu intensity [a.u.]
C[N+]1=c2cc3c(cc2C(C)(C)CC1)=C(c1ccc(C(=O)N2CCCCC2)s1)c1cc2c4c(c1[Se]3)CCCN4CCC2.[Cl-]	25000

system: ABCB1; test: Permeability from basolateral to apical side in dog MDCK2-MDR1 cells expressing ABCB1 at 5 uM after 30 mins in absence of compound 15 by LC-MS/MS analysis; assay type: ADME, cell-based, Canis lupus familiaris, MDCK-II; details: MDCK-MDR1, read-out: permeability; summary of the method: as §3

Compound	Papp B→A at 0.5 h, 5 µM [×10⁻⁶ cm/s]
C[N+]1=c2cc3c(cc2C(C)(C)CC1)=C(c1ccc(C(=O)N2CCCCC2)s1)c1cc2c4c(c1[Se]3)CCCN4CCC2.[Cl-]	6.6

system: ABCB1; test: Permeability from apical to basolateral side in dog MDCK2-MDR1 cells expressing ABCB1 at 5 uM after 30 mins in absence of compound 15 by LC-MS/MS analysis; assay type: ADME, cell-based, Canis lupus familiaris, MDCK-II; details: MDCK-MDR1, read-out: permeability; summary of the method: as §3

Compound	Papp A→B at 0.5 h, 5 µM [×10⁻⁶ cm/s]
C[N+]1=c2cc3c(cc2C(C)(C)CC1)=C(c1ccc(C(=O)N2CCCCC2)s1)c1cc2c4c(c1[Se]3)CCCN4CCC2.[Cl-]	0.14

system: not listed separately; test: Drug uptake in SEB-stimulated human CD25 positive cells assessed as mean fluorescence intensity at 5 x 10^-8 M preincubated for 20 mins followed by growth in photosensitizer-free media for 30 mins by flow cytometric analysis relative to control; details: 0.5 h, 0.05 µM

Compound	Flu intensity [a.u.]
C[N+]1=c2cc3c(cc2C(C)(C)CC1)=C(c1ccc(C(=O)N2CCCCC2)s1)c1cc2c4c(c1[Se]3)CCCN4CCC2.[Cl-]	33800

system: ABCB1; test: Permeability from basolateral to apical side in dog MDCK2-MDR1 cells expressing ABCB1 at 5 uM after 30 mins in presence of compound 15 by LC-MS/MS analysis; assay type: ADME, cell-based, Canis lupus familiaris, MDCK-II; details: MDCK-MDR1, with compound 15 (concentration not stated), read-out: permeability; summary of the method: as §3

Compound	Papp B→A at 0.5 h, 5 µM [×10⁻⁶ cm/s]
C[N+]1=c2cc3c(cc2C(C)(C)CC1)=C(c1ccc(C(=O)N2CCCCC2)s1)c1cc2c4c(c1[Se]3)CCCN4CCC2.[Cl-]	0.28

system: not listed separately; test: N-octanol/water partition coefficient, logP of the compound at 23 degC after 1 hr by HPLC based shake flask method; assay type: physicochemical; details: not given
Summary of the method: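 Shake-flask method using 1-octanol: 3–5 min of mixing, then 1 h settling. Equilibration and measurement were at 23 °C, in triplicate.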

Compound	logP
C[N+]1=c2cc3c(cc2C(C)(C)CC1)=C(c1ccc(C(=O)N2CCCCC2)s1)c1cc2c4c(c1[Se]3)CCCN4CCC2.[Cl-]	3.51

system: ABCB1; test: Permeability from apical to basolateral side in dog MDCK2-MDR1 cells expressing ABCB1 at 5 uM after 30 mins in presence of compound 15 by LC-MS/MS analysis; assay type: ADME, cell-based, Canis lupus familiaris, MDCK-II; details: MDCK-MDR1, with compound 15 (concentration not stated), read-out: permeability; summary of the method: as §3

Compound	Papp A→B at 0.5 h, 5 µM [×10⁻⁶ cm/s]
C[N+]1=c2cc3c(cc2C(C)(C)CC1)=C(c1ccc(C(=O)N2CCCCC2)s1)c1cc2c4c(c1[Se]3)CCCN4CCC2.[Cl-]	0.018

system: not listed separately; test: Drug extrusion in SEB-stimulated human CD25 negative cells assessed as change in mean fluorescence intensity at 5 x 10^-8 M preincubated for 20 mins followed by growth in photosensitizer-free media for 30 mins by flow cytometric analysis relative to control; details: 0.5 h, 0.05 µM

Compound	Activity [%]
C[N+]1=c2cc3c(cc2C(C)(C)CC1)=C(c1ccc(C(=O)N2CCCCC2)s1)c1cc2c4c(c1[Se]3)CCCN4CCC2.[Cl-]	58.6

system: HuT78; test: as §1, with “in” for “human CD4 positive cells co-cultured with”, “HUT78 cells co-cultured with human PBMC” for “HUT78”; assay type: functional; details: HuT78, light or radiation study, read-out: Survival; summary of the method: as §2

Compound	viability at 0.075 µM [%]
C[N+]1=c2cc3c(cc2C(C)(C)CC1)=C(c1ccc(C(=O)N2CCCCC2)s1)c1cc2c4c(c1[Se]3)CCCN4CCC2.[Cl-]	1.24

system: HuT78; details: human, hut78, 0.5 h, 0.075 µM; remark: another data set of the same source

Compound	Flu intensity [a.u.]
C[N+]1=c2cc3c(cc2C(C)(C)CC1)=C(c1ccc(C(=O)N2CCCCC2)s1)c1cc2c4c(c1[Se]3)CCCN4CCC2.[Cl-]	20000

system: not listed separately; test: as §1, with “CD8” for “CD4”; assay type: cell-based; details: read-out: Survival; summary of the method: as §2

Compound	viability at 18 h, 0.075 µM [%]
C[N+]1=c2cc3c(cc2C(C)(C)CC1)=C(c1ccc(C(=O)N2CCCCC2)s1)c1cc2c4c(c1[Se]3)CCCN4CCC2.[Cl-]	24.5
